Laboratory results reported in ChEMBL document CHEMBL3588757, “Structure-based design, synthesis and biological testing of piperazine-linked bis-epipodophyllotoxin etoposide analogs” (Bioorg Med Chem, 2015).

Columns and labels:
Type in all cases: functional
K562 = test: Relative resistance, ratio of IC50 for etoposide-resistant human K/VP.5 cells to IC50 for human K562 cells
KM12 = test: Cytotoxicity against human KM12 cells assessed as cell growth at 50 uM by SRB assay; settings: read-out: Activity
SW-620 = test: Cytotoxicity against human SW620 cells assessed as cell growth at 50 uM by SRB assay; settings: read-out: Activity
M14 = test: Cytotoxicity against human M14 cells assessed as cell growth at 50 uM by SRB assay; settings: read-out: Activity
UACC-257 = test: Cytotoxicity against human UACC257 cells assessed as cell growth at 50 uM by SRB assay; settings: read-out: Activity
OVCAR-4 = test: Cytotoxicity against human OVCAR4 cells assessed as cell growth at 50 uM by SRB assay; settings: read-out: Activity
OVCAR-5 = test: Cytotoxicity against human OVCAR5 cells assessed as cell growth at 50 uM by SRB assay; settings: read-out: Activity
MDA-MB-468 = test: Cytotoxicity against human MDA-MB-468 cells assessed as cell growth at 50 uM by SRB assay; settings: read-out: Activity
NCI-H322M = test: Cytotoxicity against human NCI-H322M cells by SRB assay
Method in brief: (§1)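 NCI-60 panel screen; 5-dose testing giving GI50 per cell line, plus a single 10 µM one-dose test. Method details not given beyond the NCI screen.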

HCC 2998 = test: Cytotoxicity against human HCC2998 cells by SRB assay
Method in brief: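 Measured in the NCI-60 human tumour cell line panel using five-dose testing. Growth was recorded at each dose for each cell line, and a GI50 was derived for each line.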

SK-MEL-2 = test: Cytotoxicity against human SK-MEL-2 cells by SRB assay; method in brief: as §1
SK-MEL-28 = test: Cytotoxicity against human SK-MEL-28 cells by SRB assay; method in brief: as §1
OVCAR-3 = test: Cytotoxicity against human OVCAR3 cells by SRB assay; method in brief: as §1
OVCAR-8 = test: Cytotoxicity against human OVCAR8 cells by SRB assay; method in brief: as §1
[1] = read-out: LC50 (the source's name)
[2] = read-out: pLC50 (the source's name) (converted)

**Q.** Which “Ratio IC50” value (K562) does the source give for `COc1cc([C@@H]2c3cc4c(cc3[C@@H](NC(=O)CN3CCN(CCCCCCN5CCN(CC(=O)N[C@@H]6c7cc8c(cc7[C@@H](c7cc(OC)c(O)c(OC)c7)[C@H]7C(=O)OC[C@@H]76)OCO8)CC5)CC3)[C@H]3COC(=O)[C@H]23)OCO4)cc(OC)c1O` here?
**A.** Its value is 21.5.

**Q.** What about the growth at 50 µM (KM12) of the same molecule?
**A.** The growth at 50 µM was 10%.

**Q.** What about the growth at 50 µM (SW-620) of the same molecule?
**A.** Its growth at 50 µM is 4%.

**Q.** And the growth at 50 µM (M14)?
**A.** Its growth at 50 µM is -19%.

**Q.** And the growth at 50 µM (UACC-257)?
**A.** Its growth at 50 µM is 41%.

**Q.** What about the growth at 50 µM (OVCAR-4) of the same molecule?
**A.** Its growth at 50 µM is 21%.

**Q.** And the growth at 50 µM (OVCAR-5)?
**A.** The growth at 50 µM was 10%.

**Q.** What about the growth at 50 µM (MDA-MB-468) of the same molecule?
**A.** The growth at 50 µM was -33%.

**Q.** What about the GI50 (NCI-H322M; read-out: GI50) of the same molecule?
**A.** Its GI50 is 30.7 µM.

**Q.** And the CC50 (NCI-H322M; [1])?
**A.** Its CC50 is > 50 µM.

**Q.** What about the TGI (NCI-H322M; read-out: TGI) of the same molecule?
**A.** Its TGI is > 50 µM.

**Q.** What about the GI50 (NCI-H322M; read-out: pGI50 (converted)) of the same molecule?
**A.** The GI50 was 30.9 µM.

**Q.** What about the CC50 (NCI-H322M; [2]) of the same molecule?
**A.** The CC50 was > 50.1 µM.

**Q.** What about the TGI (NCI-H322M; read-out: pTGI (converted)) of the same molecule?
**A.** Its TGI is > 50.1 µM.

**Q.** What about the GI50 (HCC 2998; read-out: GI50) of the same molecule?
**A.** The GI50 was 9.47 µM.

**Q.** And the CC50 (HCC 2998; [1])?
**A.** Its CC50 is > 50 µM.

**Q.** And the TGI (HCC 2998; read-out: TGI)?
**A.** Its TGI is 38.3 µM.

**Q.** And the GI50 (HCC 2998; read-out: pGI50 (converted))?
**A.** Its GI50 is 9.55 µM.

**Q.** What about the CC50 (HCC 2998; [2]) of the same molecule?
**A.** The CC50 was > 50.1 µM.

**Q.** What about the TGI (HCC 2998; read-out: pTGI (converted)) of the same molecule?
**A.** Its TGI is 38 µM.

**Q.** And the GI50 (SK-MEL-2; read-out: GI50)?
**A.** The GI50 was 11.3 µM.

**Q.** What about the CC50 (SK-MEL-2; [1]) of the same molecule?
**A.** The CC50 was > 50 µM.

**Q.** And the TGI (SK-MEL-2; read-out: TGI)?
**A.** The TGI was 35.5 µM.

**Q.** And the GI50 (SK-MEL-2; read-out: pGI50 (converted))?
**A.** Its GI50 is 11.2 µM.

**Q.** And the CC50 (SK-MEL-2; [2])?
**A.** The CC50 was > 50.1 µM.

**Q.** What about the TGI (SK-MEL-2; read-out: pTGI (converted)) of the same molecule?
**A.** Its TGI is 35.5 µM.

**Q.** And the GI50 (SK-MEL-28; read-out: GI50)?
**A.** Its GI50 is 6.52 µM.

**Q.** And the CC50 (SK-MEL-28; [1])?
**A.** Its CC50 is > 50 µM.

**Q.** And the TGI (SK-MEL-28; read-out: TGI)?
**A.** The TGI was > 50 µM.

**Q.** And the GI50 (SK-MEL-28; read-out: pGI50 (converted))?
**A.** Its GI50 is 6.46 µM.

**Q.** And the CC50 (SK-MEL-28; [2])?
**A.** The CC50 was > 50.1 µM.

**Q.** What about the TGI (SK-MEL-28; read-out: pTGI (converted)) of the same molecule?
**A.** Its TGI is > 50.1 µM.

**Q.** What about the GI50 (OVCAR-3; read-out: GI50) of the same molecule?
**A.** Its GI50 is 8.92 µM.

**Q.** What about the CC50 (OVCAR-3; [1]) of the same molecule?
**A.** Its CC50 is > 50 µM.

**Q.** And the TGI (OVCAR-3; read-out: TGI)?
**A.** Its TGI is > 50 µM.

**Q.** What about the GI50 (OVCAR-3; read-out: pGI50 (converted)) of the same molecule?
**A.** The GI50 was 8.91 µM.

**Q.** And the CC50 (OVCAR-3; [2])?
**A.** Its CC50 is > 50.1 µM.

**Q.** And the TGI (OVCAR-3; read-out: pTGI (converted))?
**A.** Its TGI is > 50.1 µM.

**Q.** What about the GI50 (OVCAR-8; read-out: GI50) of the same molecule?
**A.** Its GI50 is 35.7 µM.

**Q.** What about the CC50 (OVCAR-8; [1]) of the same molecule?
**A.** The CC50 was > 50 µM.
